From the RNAGym collection of RNA variant scans (doi:10.1126/science.aae0568) come the findings set out here.

Variants at the floor of the assay were thinned out. A value given as a limit tells only on which side of the number the result lay.

Sequences and labels used below:
B1: tRNA (parent)
chain: GUUCCGUUGGCGUAAUGGUAACGCGUCUCCCUCCUAAGGAGAAGACUGCGGGUUCGAGUCCCGUACGGAACG

The variants in the data set derive from B1. The data set is described as follows: yeast fitness relative to wild type (ratio to wild type); higher = fitter; tRNA-Arg(CCU), competitive growth, 37 C, YPD. Put shortly: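 Variants of the tRNA-Arg(CCU) gene, chemically synthesised with a 3% per-site mutation rate at 69 sites, were placed at the native genomic locus in Saccharomyces cerevisiae. The pooled strains were competed in YPD at 37°C for 24 hours in six parallel replicates. Gene amplicons from the start population and from each end population were read by 100-nucleotide paired-end sequencing. Darwinian fitness relative to wild type came from changes in genotype frequencies; genotypes needed ≥ 100 starting reads, and estimates < 0.5 were set to 0.5.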
For GUCCGGUUGGGGUAAUGGUAACGCGUCUCCCUCCUAAGGAGAAGACUGCGGGUUCGAGUCCCGUAUGGAACG [U3C C5G C11G C66U], the yeast fitness is at most 0.5.

On to GUCCCGUUGGCGUAAUGGUAAGGCGUCUCCCUCCUAAGGAGAAGACUGCGGGUUCGAGUCCCGUACUGAACG [U3C C22G G67U], for which the yeast fitness was 0.538.

On to GUCCCGUUGGCGUAAUGGUAACGCGUCUCCCUCCUAAGGAGAAGACUGCGGGUUCGAGUCCCGUACGGAUCG [U3C A70U], for which the yeast fitness was 1.01.

Turning to GUCCUGUUGGCGUAAUGGUAACGCGACUCCCUCCUAAGGAGAAGACUGCGGGUUCGAGUCCCAUACGGAACG [U3C C5U U26A G63A], the yeast fitness was at most 0.5.

On to GUCCCGUUGGUGUAAUGGUAACGCGUCUCCCUCCUAAGGAGAAGACUGCGGGUUCAAGUCCCGUACGGAACG [U3C C11U G56A], for which the yeast fitness turned out to be 0.742.

For GUCCAGUUGGCGUAAUGGUAACGCGUCUCCCUCCUAAGGAGAAGACUGCGGGUUCGAGUCCCGUACGGAACG [U3C C5A], the yeast fitness was determined as 0.89.

With GUCCCGUUGGCGUAAUGGUAACGCGUCUCCCUCCUAAGGUGAAGACUGAGGGUUCGAGUCCCGUACGGAUCG [U3C A40U C49A A70U], the yeast fitness was at most 0.5.

For the variant GUCCCGUUGGCGUAAUGGUAACGCGUCUCCCUCCUAAGGAGAAGACUGCGGGUUCGGGUCCCGUACGGAACG [U3C A57G], the yeast fitness was determined as 0.714.

Regarding GUCCCGUUGGCGUAAUGGUAACGCGUCUCCCUCCUAAGGAGAAGCGUGAGGGUUCGAGUCCCGUACGGUACG [U3C A45C C46G C49A A69U], the yeast fitness was at most 0.5.

For GUCCCGUUGGCGUAAUGGUAAGGCGUCUCCCUCCUAAGGAGAAGACUGCGGCUUCGAGUCCCGUACCGAACG [U3C C22G G52C G67C], the yeast fitness was at most 0.5.

Turning to GUCCCGUUGGAGUAAUGGUAACGCAUCUCCCUCCUAAGGAGAAGAGUGCGGGUUCGUGUCCCGUACGGAACG [U3C C11A G25A C46G A57U], the yeast fitness came to 0.504.

In the case of GUCGCGUUGGCGUAAUGGUAACGCGUCUCCCUCCUAAGGAGGAGUCUGCGGGUUCGAGUCCCGUAUGGAACG [U3C C4G A42G A45U C66U], the yeast fitness amounted to 0.53.

GUCCGGUUGGGGUAAUGGUAACGCGUCUCCCUCCUAAGGAGAAGACUACGGGUUCGAGUCCCGUACGGGACG [U3C C5G C11G G48A A69G]: the yeast fitness was at most 0.5.

For GUCCCGUUGGCGUAAUGGUAAUGCGUCUCCCUCCUAAGGAGAAGACUACGGGUUCGAGUCCCGUACGGAACG [U3C C22U G48A], the yeast fitness was found to be 0.955.

In the case of GUCUCGUUGGCGUAAUGGUAACGCGUCUCCCUCCCAAGGAGAAGACUGCGGGUUCGAGUCCCGUACGGAUCG [U3C C4U U35C A70U], the yeast fitness was found to be 0.544.

As for GUCCCGUUGGUGCAAUGGUAACGAGUCUCCCUCCUAAGGAGACGACUGCCGGUUCGAGUGCCGUACGGAACG [U3C C11U U13C C24A A43C G50C C60G], the yeast fitness is at most 0.5.

Turning to GUCCUGUUGGCGUAAUGGUAACGUGUCUCCCUCCUAAGGAGCAGACUGCGGGUUCGUGUCCCGUACGGAACG [U3C C5U C24U A42C A57U], the yeast fitness is at most 0.5.

In the case of GUCCCGUUGGCGUAAUGGUAAGGCGUCUCCCUCCUAAGGAGAAGACUGCGGGUUCGAGUCCCGUACGGAACG [U3C C22G], the yeast fitness was 0.859.

GUCCGGUUGGCGUAAUGGUAACGCGUCUCCCUCCUAAAGAGAAGACUGCGGGUUCGAGUCCCGUACGGAACG [U3C C5G G38A]: the yeast fitness is at most 0.5.

As to GUCCCGUUGGCGUAAUGGUAAGGCGUAUCCCUCCUAAGGAGAAGACUGUGGGUUCGAGUCCCGUACGGAACG [U3C C22G C27A C49U], the yeast fitness is at most 0.5.

For the variant GUCCCGUUGGUGUAAUGGUAACGCGUCUCCCUCCUCAGGAGAAGACUGCGGGUUCGAGUCCCGUCUGGAACG [U3C C11U A36C A65C C66U], the yeast fitness was at most 0.5.

For GUCCCGUUGGUGUAAUGGUAACGCGUCUCCCUCCUAAGGAGAAGACUGCGGGUUCGAGUCCCGUGCGGAACG [U3C C11U A65G], the yeast fitness is 0.732.

In the case of GUCCCGUUGGAGUAAUGGUAACGCGUCUCCCUUCUAAGGAGAAGACUGAGGGUUCGAGUCCCGUACGGAACG [U3C C11A C33U C49A], the yeast fitness was at most 0.5.

With GUCCCGUUGGCGUAAUGGUAAUGCGUCUCCCUCCUAAGGAGAAGACUGCGGGUUCGAGUCCCGUAUGGAACG [U3C C22U C66U], the yeast fitness is 0.552.

Take GUCGCGUGGGCGUAAUGGUAACGCGUCUCCCUCCUAAGGAGGAGACUGCGGGUUCGAGUCCGGUCCGGAACG [U3C C4G U8G A42G C62G A65C]: the yeast fitness was at most 0.5.

Consider GUCACGUUGGCGUAAUAGUAACGCGUCUCCCUCCUAAGGAAAAGACUGCGGGUUCGAGUCCCGUAUGGAACG [U3C C4A G17A G41A C66U], for which the yeast fitness was at most 0.5.

On to GUCCCGUUGGCGUAAUGGUAACGCGUCUCCCUCCUAAGGAGAAGCCUGCGGGUUCGAGUCCCGUACAGAACG [U3C A45C G67A], for which the yeast fitness was at most 0.5.

On to GUCUCGUUGGCGUAAUGGUAGCGCGUCUCCCUCCUAAGGAGAAGAAUGCGGGUUCGAGUCCCGUACGGAACG [U3C C4U A21G C46A], for which the yeast fitness amounted to 0.628.

As to GUCCCGUUGGUGUAAUGGUAACGCGUCUUCCUCCUAAGGAGAAGACUGCGGGUUCGAGUCCCGUACAGAUCG [U3C C11U C29U G67A A70U], the yeast fitness is at most 0.5.

Turning to GUCCCGUUGGCGUAAUGGUAACGGGUCUCCCUCCUAAGGAGAAGACUGUGGGUUGGAAUCCCGUACGGAACG [U3C C24G C49U C55G G58A], the yeast fitness was 0.576.

In the case of GUCCGGUUGGCGUAAUGGUAUCGCGUCUCCCUCCUAAGGAGCAGACUGCGGGUUCGAGUCCCGUACGGAACG [U3C C5G A21U A42C], the yeast fitness was at most 0.5.

Take GUCUCGUUGGCGUAAUGGUAACGCGUCUCCCUCCUAAGGAGAAGACUGCGGGUUCGAGUCCCGAACGGAACG [U3C C4U U64A]: the yeast fitness is 0.617.

Regarding GUCCGGUUGGCGUAAUGGUAACGCGUCUCCCUCAUAUGGAGAAAACUGCGAGUUAGAGUCCCGUACGGAACG [U3C C5G C34A A37U G44A G51A C55A], the yeast fitness was at most 0.5.

As to GUCUCGUUGGCGUAAUGGUAACGCGUCUCUCUCCUAAGGAGAAGACUGCGGGUUCGGGUCCCGUACGGAACG [U3C C4U C30U A57G], the yeast fitness is at most 0.5.

GUCCCGUUGGCGUAAUGGUAAAGCGUCUCCCUCCUAAGGAGAAGACAGCGGGUUCGAGUCCCGUACGGAGCG [U3C C22A U47A A70G]: the yeast fitness was at most 0.5.

As for GUCGCGUUGGCCUAAUGGUAACGCGUCUCCCUCCUAAGGAGAAGACUGCGGGUUCGAGUCCCGUACGGAACG [U3C C4G G12C], the yeast fitness was 0.687.

Consider GUCCCGUUGGCGUAAUGGUAACGAGUCUCCCUCCUAAGGAGAGGACUGCGGAUUCGAAUCCCGUACGGAACG [U3C C24A A43G G52A G58A], for which the yeast fitness was at most 0.5.

For the variant GUCCGGUUGGCGUAAUGGGAACGCGUCUCCAUCCUAAGGAGAAGAAUGCGGGUUCGAGUCCCGUACGGAACG [U3C C5G U19G C31A C46A], the yeast fitness worked out at 0.663.
